Published values of several laboratories.
Protocols differ between the studies behind these lines.
Target: Activin receptor type-1-like (ACVRL1, Homo sapiens, UniProt P37023)

CC(C)(C)c1nc(-c2cccc(NS(=O)(=O)c3c(F)cccc3F)c2F)c(-c2ccnc(N)n2)s1 — remaining activity (enzyme activity; inhibitor; radiometric; 1 µM): 75%
CCC(=O)N[C@@H]1CC[C@H](C(=O)N(C)c2ccc(-c3nc4ccccc4o3)cc2)C1 — remaining binding (cell-free assay; competition with immobilised ligand; 1 µM): 100%
CNC(=O)c1cc(Oc2ccc(NC(=O)Nc3ccc(Cl)c(C(F)(F)F)c3)cc2)ccn1 — remaining signal (cell-free assay; 0.5 µM): 104%
C[C@H](c1cccc(C#N)c1)n1cc(Cl)cc(C(N)=O)c1=N — remaining binding (cell-free assay; competition with immobilised ligand; 1 µM): 93%
Cc1ccc(C(=O)Nc2ccc(CN3CCN(C)CC3)c(C(F)(F)F)c2)cc1C#Cc1cnc2cccnn12 — remaining signal (cell-free assay; 23.5 nM): 100%
O=C(Nc1cnn(-c2csc(C(=O)NC3COC3)c2)c1)Nc1c(F)cccc1Cl — remaining activity (enzyme activity; inhibitor; 5 µM): 120%
O=C(O)[C@@H]1[C@@H](Cn2nnc3ccccc3c2=O)CC[C@H]1C(=O)c1ccc(OCCC2CCOCC2)cc1 — remaining binding (binding; competition with immobilised ligand; 1 µM): 97%
CC(C)(O)[C@H]1CC[C@H](Nc2ccc3ncc(-c4cccc(C(F)(F)F)c4)n3n2)CC1 — remaining activity (enzyme activity; inhibitor; 1 µM): 66.7%
COc1cc(Cl)c(C(=O)N[C@@H](CN[C@H]2CC[C@@H](N)CC2)Cc2ccc(C#N)cc2)cc1-c1ccc(CN[C@H](C)c2ccc(C)cc2)o1 — remaining activity (enzyme activity; inhibitor; 1 µM): 123%
O=C1NC(=O)c2cc(Nc3ccc(F)cc3)c(Nc3ccc(F)cc3)cc21 — remaining signal (cell-free assay; 0.5 µM): 95.9%
Cc1nccc(COC(=O)N2C[C@@H]3[C@@H](CNC(=O)c4ccc5[nH]nnc5c4)[C@@H]3C2)n1 — remaining binding (binding; competition with immobilised ligand; 1 µM): 100%
O=C1Nc2ccc(Cl)cc2C1=Cc1cc(Cl)c(O)c(Cl)c1 — remaining signal (cell-free assay; 0.5 µM): 96.4%
Cc1ccc(C(=O)NCc2ccsc2)cc1C#Cc1cn(C(C)C)c2ncnc(N)c12 — activity vs control (enzyme activity; inhibitor; 1 µM): 94%
Cc1ccc(NC(=O)c2ccc(C)c(C(F)(F)F)c2)cc1C#Cc1nn(C2CCC(O)CC2)c2ncnc(N)c12 (stereo not drawn) — remaining signal (cell-free assay; 10 µM): 71%
COc1cc(Nc2c(C#N)cnc3cc(OCCCN4CCN(C)CC4)c(OC)cc23)c(Cl)cc1Cl — remaining signal (cell-free assay; 0.5 µM): 67.6%
